Results on 24 molecules are retold here after ChEMBL document CHEMBL1123559, “Inhibition of phenylethanolamine N-methyltransferase (PNMT) by aromatic hydroxy-substituted 1,2,3,4,-tetrahydroisoquinolines: further studies on the hydrophilic pocket of the aromatic ring binding region of the active site” (J Med Chem, 1987).

Where only a bound is given, the exact number is not on record here.

Data set [1] addresses T1, Phenylethanolamine N-methyltransferase (Bos taurus, UniProt P10938).
T1 sequence (P10938 whole entry): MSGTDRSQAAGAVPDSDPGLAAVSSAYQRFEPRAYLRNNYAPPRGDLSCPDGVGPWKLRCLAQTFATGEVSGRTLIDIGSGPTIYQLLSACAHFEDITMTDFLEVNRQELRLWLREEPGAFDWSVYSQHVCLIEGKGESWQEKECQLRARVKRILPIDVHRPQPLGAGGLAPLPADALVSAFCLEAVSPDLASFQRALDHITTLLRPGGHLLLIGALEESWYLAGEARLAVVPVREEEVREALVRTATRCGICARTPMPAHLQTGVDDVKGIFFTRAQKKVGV
The data set can be described thus: In vitro inhibition of bovine phenylethylamine N-methyl-transferase (PNMT) using radiochemical assay.

Data set [2] is described as follows: Ratio of Vmax to Km. Also noted: unit not given here.
Compound in data set [3]: COc1cccc2c1C1CC2[C@H](N)C1
The experiment in a line: (§1) In vitro inhibition of Phenylethylamine N-Methyltransferase (PNMT) using radiochemical assay expressed as Vmax.

Compound in data set [4]: COc1ccc2c(c1)C1CC2[C@H](N)C1
The data set is described as §1.

Compound in data set [5]: COc1ccc2c(c1)C1CCC2[C@@H]1N
Described as §1.

Compound in data set [6]: N[C@@H]1CC2CC1c1cc(O)c(O)cc12
The description is as §1.

Compound in data set [7]: COc1cccc2c1C1CC2[C@H](N)C1
The experiment in a line: (§2) In vitro inhibition of Phenylethylamine N-Methyltransferase (PNMT) using radiochemical assay. The essentials:
(§3)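 Bovine adrenal PNMT, partially purified through isoelectric precipitation, was used with phenylethanolamine as the variable substrate. At least three inhibitor concentrations were tested, all below levels giving mixed kinetics. The mix held pH 8.0 phosphate, unlabeled AdoMet (10 μM stock) and [methyl-3H]AdoMet, run 30 min at 37 °C. After a borate quench, product was extracted into toluene/isoamyl alcohol and scintillation counted. Ki and mode came from 1/V vs 1/S plots.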

Compound in data set [8]: COc1ccc2c(c1)C1CC2[C@H](N)C1
The description is as §2. In short, it runs like this:
as §3

Compound in data set [9]: COc1ccc2c(c1)C1CCC2[C@@H]1N
The data set is described as §2. The essentials: as §3

Compound in data set [10]: N[C@@H]1CC2C[C@@H]1c1ccccc12
The data set is described as §2. In short, it runs like this: as §3

Regarding `N[C@H]1C2CCC1c1cc(O)ccc12` (some centres undefined), the affinity in data set [1] corresponds to a Ki of 108 µM.
In [1], `Oc1cc2c(cc1O)CNCC2` showed a Ki of 5.7 µM.
The same measure, in the same setting: under `Oc1cccc2c1CCNC2` stands 90 µM; under `COc1cccc2c1C1CC2C[C@H]1N` (some centres undefined), greater than 2000 µM; under `c1ccc2c(c1)CCNC2` [1,2,3,4-TETRAHYDROISOQUINOLINE], 10.3 µM.
Same read-out and setting: under `COc1cccc2c1C1CCC2[C@@H]1N` (some centres undefined) stands 1100 µM.
In turn, `Oc1ccc2c(c1)CNCC2` displayed a Ki in [1] of 2.6 µM.
In [1], `Oc1ccc2c(c1)CCNC2` returned a Ki of 7.8 µM.
As for `NC1C2CC[C@H]1c1ccccc12` (some centres undefined), the Ratio in [2] stood at 0.12.
Molecule `COc1ccc2c(c1)C1CCC2[C@@H]1N` (some centres undefined) gave a Ki in [1] of 735 µM. Further, the Ratio in [2] came to 0.08.
In turn, `COc1cccc2c1CCNC2` registered a Ki in data set [1] of 550 µM.
In the case of `COc1ccc2c(c1)C1CC2[C@H](N)C1` (some centres undefined), the affinity in data set [1] corresponds to a Ki of 1260 µM. Moreover, the Ratio in data set [2] stood at 0.01.
For `COc1cccc2c1C1CC2[C@H](N)C1` (some centres undefined) the same measures were greater than 2000 µM and 0.02.
In the case of `N[C@H]1C2CCC1c1c(O)cccc12` (some centres undefined), in [1], the Ki was greater than 4000 µM.
Still for that read-out and setting: under `N[C@@H]1CC2CC1c1c(O)cccc12` (some centres undefined) stands greater than 3000 µM.
In the case of `N[C@@H]1CC2C[C@@H]1c1ccccc12`, the Ratio in data set [2] is 0.01.
As to `Oc1cccc2c1CNCC2`, the affinity in data set [1] corresponds to a Ki of 1080 µM.
Same read-out and setting: under `N[C@@H]1CC2CC1c1cccc(O)c12` (some centres undefined) stands greater than 10000 µM; under `COc1cccc2c1CNCC2`, 3.8 µM.
Still for that read-out and setting: under `COc1ccc2c(c1)C1CC2C[C@H]1N` (some centres undefined) stands greater than 2000 µM.
As to `N[C@@H]1CC2CC1c1cc(O)c(O)cc12` (some centres undefined), in data set [2], the Ratio was 0.06.
Molecule `NS(=O)(=O)c1ccc2c(c1)CNCC2` came in with a Ki in [1] of […].
`COc1ccc2c(c1)CNCC2` showed a Ki in [1] of 20 µM.

B1: Phenylethanolamine N-methyltransferase (Bos taurus), P10938 (protein)
chain: MSGTDRSQAAGAVPDSDPGLAAVSSAYQRFEPRAYLRNNYAPPRGDLSCPDGVGPWKLRCLAQTFATGEVSGRTLIDIGSGPTIYQLLSACAHFEDITMTDFLEVNRQELRLWLREEPGAFDWSVYSQHVCLIEGKGESWQEKECQLRARVKRILPIDVHRPQPLGAGGLAPLPADALVSAFCLEAVSPDLASFQRALDHITTLLRPGGHLLLIGALEESWYLAGEARLAVVPVREEEVREALVRTATRCGICARTPMPAHLQTGVDDVKGIFFTRAQKKVGV
As for B1, the Vmax turned out to be 0.22 nmol/min/mg in data set [3], 0.06 nmol/min/mg in [4], 0.23 nmol/min/mg in data set [5] and 0.44 nmol/min/mg in [6]. Further, the Km is 970 µM in data set [7], 602 µM in data set [8], 294 µM in data set [9] and 392 µM in data set [10].

Usually Ki stands for a dissociation constant, usually derived from enzyme kinetics or from competition with a known ligand. In general, Vmax refers to the top rate of the reaction or transport when substrate is in excess. As a reminder, the Km is the substrate concentration at which the rate is half of its maximum.
